# Calls of active or inactive are those of the source. The rule behind the calls is not given here.
# Experiments:
# Leishmania donovani [1] = test: Antileishmanial activity against Leishmania donovani MHOM/IN/80/DD8 promastigote forms harboring luciferase gene at 25 uM after 72 hrs by Steady-Glo reagent based luminescence assay relative to control; type: functional; conditions: MHOM/IN/80/DD8, 72 h, read-out: GI
# Method in brief: (§1)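 Exponential-phase Dd8-Luc promastigotes at 1×10^6/mL in M199 with 10% FBS, 24 °C, given 50 and 25 µM for 72 h. Vehicle 0.1% DMSO. Steady-Glo added 1:1, luminescence (RLU) read. IC50 from four-parameter Hill regression, derived only where inhibition exceeded 90%. Means of at least three independent experiments.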
# Leishmania donovani [2] = test: Antileishmanial activity against Leishmania donovani MHOM/IN/80/DD8 promastigote forms harboring luciferase gene at 50 uM after 72 hrs by Steady-Glo reagent based luminescence assay relative to control; type: functional; conditions: MHOM/IN/80/DD8, 72 h, read-out: GI; method in brief: as §1
# Leishmania donovani [3] = test: Antileishmanial activity against Leishmania donovani MHOM/IN/80/DD8 amastigote forms harboring luciferase gene infected in mouse J774 cells at 25 uM after 72 hrs by Steady-Glo reagent based luminescence assay relative to control; type: functional
# Method in brief: (§2)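 Stationary-phase luciferase-expressing Dd8 promastigotes infected into J774 macrophages (4×10^4/mL seeded, 24 h, 37 °C, 5% CO2) at 1:8 macrophage:parasite for 24 h. Non-internalised parasites washed off. Compounds added at 50 and 25 µM in RPMI/10% FBS for 72 h. Lysis with Steady-Glo luciferin reagent plus PBS, luminescence read. Inhibition relative to untreated infected controls.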
# Leishmania donovani [4] = test: Antileishmanial activity against Leishmania donovani MHOM/IN/80/DD8 amastigote forms harboring luciferase gene infected in mouse J774 cells at 50 uM after 72 hrs by Steady-Glo reagent based luminescence assay relative to control; type: functional; method in brief: as §2
# Leishmania donovani [5] = test: Antileishmanial activity against Leishmania donovani MHOM/IN/80/DD8 promastigote forms harboring luciferase gene after 72 hrs by Steady-Glo reagent based luminescence assay; type: functional; conditions: MHOM/IN/80/DD8, 72 h; method in brief: as §1
# Leishmania donovani [6] = test: Antileishmanial activity against Leishmania donovani MHOM/IN/80/DD8 amastigote forms harboring luciferase gene infected in mouse J774 cells after 72 hrs by Steady-Glo reagent based luminescence assay; type: functional, cell-based; conditions: MHOM/IN/80/DD8, J774, 72 h
# [7] = Cytotoxicity against mouse J774 cells assessed as reduction in cell viability after 72 hrs by MTT assay; type: cell-based
# Method in brief: (§3)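 Vero and J774 cells seeded at 1×10^5 per well for 24 h, then exposed 72 h to seven two-fold dilutions from 500 to 7.81 μM. MTT solution (5 mg/mL stock) added for 2 h at 37 °C, formazan dissolved in DMSO and read at 540 nm. CC50 derived by the Huber and Koella method.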
# [8] = Cytotoxicity against African green monkey Vero cells assessed as reduction in cell viability after 72 hrs by MTT assay; type: cell-based; conditions: chlorocebus sabaeus; method in brief: as §3
# [9] = Selectivity index, ratio of CC50 for mouse J774 cells to IC50 for Leishmania donovani MHOM/IN/80/DD8 amastigote forms infected in mouse J774 cells; type: toxicity, cell-based; conditions: read-out: Ratio CC50/IC50
# Method in brief: (§4)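 CC50: Vero or J774 cells (1×10^5/well) exposed 72 h to seven two-fold dilutions, 500–7.81 μM; MTT 2 h at 37 °C, formazan in DMSO read at 540 nm. IC50: luciferase-expressing Dd8 amastigotes in J774 macrophages (1:8), 72 h, luminescence, four-parameter Hill fit. SI = CC50/IC50, IC50 mean of three experiments.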
# [10] = Selectivity index, ratio of CC50 for African green monkey Vero cells to IC50 for Leishmania donovani MHOM/IN/80/DD8 amastigote forms infected in mouse J774 cells; type: toxicity, cell-based; conditions: read-out: Ratio CC50/IC50; method in brief: as §4
# Leishmania donovani [11] = test: Antileishmanial activity against Leishmania donovani MHOM/IN/80/DD8 promastigote forms harboring luciferase gene after 72 hrs by Steady-Glo reagent based two fold dilution assay; type: functional; conditions: MHOM/IN/80/DD8, 72 h
# Method in brief: (§5)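 Promastigotes or J774-resident amastigotes treated 72 h with six two-fold dilutions from 200 µM down to 6.25 µM. Luciferase RLU fitted by four-parameter Hill non-linear regression to derive the […] inhibitory concentration (MIC).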
# Leishmania donovani [12] = test: Antileishmanial activity against Leishmania donovani MHOM/IN/80/DD8 amastigote forms harboring luciferase gene infected in mouse J774 cells after 72 hrs by Steady-Glo reagent based two fold dilution assay; type: functional; conditions: MHOM/IN/80/DD8, 72 h; method in brief: as §5
# [13] = Cytotoxicity against mouse J774 cells assessed as cell viability […] after 72 hrs by MTT assay relative to control; type: cell-based; conditions: read-out: Activity; method in brief: as §3
# [14] = Cytotoxicity against African green monkey Vero cells assessed as cell viability up to 200 uM after 72 hrs by MTT assay relative to control; type: cell-based; conditions: chlorocebus sabaeus, read-out: Activity
# Leishmania donovani [15] = test: Antileishmanial activity against Leishmania donovani MHOM/IN/80/DD8 promastigote forms harboring luciferase gene at 9.59 uM up to 72 hrs by MTT assay relative to control; type: functional; conditions: MHOM/IN/80/DD8, 72 h
# Leishmania donovani [16] = test: Antileishmanial activity against Leishmania donovani MHOM/IN/80/DD8 amastigote forms harboring luciferase gene infected in mouse J774 cells at 7.36 uM up to 72 hrs by Giemsa staining based assay relative to control; type: functional; conditions: MHOM/IN/80/DD8, J774, 72 h
# Method in brief: (§6)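 J774 macrophages in chamber slides infected with Dd8 promastigotes (1:10 cell:parasite in methods; 1:8 in legend) for 24 h, then treated 48 and 72 h. Cells methanol-fixed, stained with 20% Giemsa. Amastigotes per 100 macrophages counted against untreated infected controls.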
# Leishmania donovani [17] = test: Antileishmanial activity against Leishmania donovani MHOM/IN/80/DD8 amastigote forms harboring luciferase gene infected in mouse J774 cells at 50 uM up to 72 hrs by Giemsa staining based assay relative to control; type: functional; conditions: MHOM/IN/80/DD8, J774, 72 h; method in brief: as §6
# Leishmania donovani [18] = test: Antileishmanial activity against Leishmania donovani MHOM/IN/80/DD8 promastigote forms harboring luciferase gene at 6.25 to 12.5 uM up to 4 days by Steady-Glo reagent based luminescence assay; type: functional
# Method in brief: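 Log-phase luciferase promastigotes at 1.0×10^6 at 24 °C, pH 7.4, given two-fold dilutions from 200 to 6.25 µM. RLU in lysed cultures measured daily for up to 4 days to plot growth curves. Three independent experiments.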
# Leishmania donovani [19] = test: Antileishmanial activity against Leishmania donovani MHOM/IN/80/DD8 amastigote forms harboring luciferase gene infected in mouse J774 cells at 6.25 to 12.5 uM up to 4 days by Steady-Glo reagent based luminescence assay; type: functional, cell-based
# Method in brief: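 Infected J774 macrophages held at 37 °C with two-fold dilutions from 200 to 6.25 µM. Intracellular amastigote growth followed by luciferase activity in lysed macrophages, expressed as RLU, over time. Three independent experiments.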
# Leishmania donovani [20] = test: Antileishmanial activity against Leishmania donovani MHOM/IN/80/DD8 promastigote forms harboring luciferase gene at 50 uM up to 72 hrs by MTT assay relative to control; type: functional; conditions: MHOM/IN/80/DD8, 72 h
# [21] = Stability in pH 1.2 simulated gastric fluid at 5 ug/ml after 120 mins by HPLC method
# Method in brief: (§7)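 Incubated in simulated gastric fluid (pH 1.2) or simulated intestinal fluid (pH 6.5); percentage remaining intact determined after 120 min.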
# [22] = Stability in pH 6.5 simulated intestinal fluid at 5 ug/ml after 120 mins by HPLC method; method in brief: as §7
# [23] = Metabolic stability in mouse liver S9 fractions at 1 mM after 60 mins in presence of NADPH by HPLC method; type: ADME; conditions: read-out: Stability
# [24] = Half life in mouse liver S9 fractions at 1 mM in presence of NADPH by HPLC method; type: ADME, tissue-based
# Liver = test: Intrinsic clearance in mouse liver S9 fractions assessed per mg protein at 1 mM in presence of NADPH by HPLC method; type: ADME; conditions: s9, 1000 µM
# [25] = Metabolic stability in mouse liver S9 fractions assessed as rate constant for metabolism at 1 mM after 60 mins in presence of NADPH by HPLC method; type: ADME, tissue-based
# Leishmania donovani [26] = test: Antileishmanial activity against Leishmania donovani amastigote forms infected in Balb/c mouse assessed as inhibition of parasitic burden in liver up to 100 mg/kg, ip administered for 5 consecutive days measured on day 7 post last treatment by Giemsa staining based assay relative to control; type: functional
# Leishmania donovani [27] = test: Antileishmanial activity against Leishmania donovani amastigote forms infected in Balb/c mouse assessed as inhibition of parasitic burden in spleen up to 100 mg/kg, ip administered for 5 consecutive days measured on day 7 post last treatment by Giemsa staining based assay relative to control; type: functional
# Leishmania donovani [28] = test: Antileishmanial activity against Leishmania donovani amastigote forms infected in Balb/c mouse assessed as inhibition of parasitic burden in spleen at 200 mg/kg, ip administered for 5 consecutive days measured on day 7 post last treatment by Giemsa staining based assay relative to control; type: functional
# Leishmania donovani [29] = test: Antileishmanial activity against Leishmania donovani amastigote forms infected in Balb/c mouse assessed as inhibition of parasitic burden in liver at 200 mg/kg, ip administered for 5 consecutive days measured on day 7 post last treatment by Giemsa staining based assay relative to control; type: functional
# [30] = MHOM/IN/80/DD8, J774, 72 h, read-out: GI
smiles,measurement,setting,value
COc1ccc(OC)c(C2C3=C(CC(C)(C)CC3=O)Nc3c2c(-c2c[nH]c4ccccc24)nn3-c2ccc(Cl)c(Cl)c2)c1 (configuration not stated),inhibition of growth at 25 µM,Leishmania donovani [1],85.9%
same,inhibition of growth at 50 µM,Leishmania donovani [2],90.6%
same,inhibition of growth at 25 µM,Leishmania donovani [3]; [30],91.5%
same,inhibition of growth at 50 µM,Leishmania donovani [4]; [30],95.8%
same,IC50,Leishmania donovani [5],9.59 µM
same,IC50,Leishmania donovani [6],7.36 µM
same,CC50 at 72 h,[7],482 µM
same,CC50 at 72 h,[8],498 µM
same,selectivity ratio,[9],65.5
same,selectivity ratio,[10],67.6
same,MIC,Leishmania donovani [11],50 µM
same,MIC,Leishmania donovani [12],50 µM
same,viability at 72 h,[13],> 95%
same,viability at 72 h,[14],> 95%
same,inhibition at 9.59 µM,Leishmania donovani [15],> 95%
same,inhibition at 7.36 µM,Leishmania donovani [16],> 93%
same,inhibition at 50 µM,Leishmania donovani [17],> 93%
same,Activity,Leishmania donovani [18],Active
same,Activity,Leishmania donovani [19],Active
same,inhibition at 50 µM,Leishmania donovani [20],> 95%
same,Stability,[21],75%
same,Stability,[22],58%
same,"remaining at 1 h, 1000 µM",[23],31%
same,half-life at 1000 µM,[24],40 min
same,CLH,Liver,34.65 µL/min
same,"k el at 1 h, 1000 µM",[25],0.000283 s⁻¹
same,inhibition (INH),Leishmania donovani [26],>50%
same,inhibition (INH),Leishmania donovani [27],>50%
same,Imax,Leishmania donovani [28],68%
same,Imax,Leishmania donovani [29],62%
CC1(C)CC(=O)c2c(nc3c(c(-c4c[nH]c5ccccc45)nn3-c3ccc(Cl)cc3)c2-c2ccc(Cl)cc2Cl)C1,inhibition of growth at 25 µM,Leishmania donovani [1],35.7%
same,inhibition of growth at 50 µM,Leishmania donovani [2],40.6%
same,growth inhibition (GI),Leishmania donovani [3],inactive
same,growth inhibition (GI),Leishmania donovani [4],inactive
COc1cc(-c2c3c(nc4c2c(-c2c[nH]c5ccccc25)nn4-c2ccc(Cl)cc2)CC(C)(C)CC3=O)cc(OC)c1OC,inhibition of growth at 25 µM,Leishmania donovani [1],59.1%
same,inhibition of growth at 50 µM,Leishmania donovani [2],68.6%
same,growth inhibition (GI),Leishmania donovani [3],inactive
same,growth inhibition (GI),Leishmania donovani [4],inactive
CC1(C)CC(=O)c2c(nc3c(c(-c4c[nH]c5ccccc45)nn3-c3ccc(F)cc3)c2-c2ccc(Cl)cc2)C1,inhibition of growth at 25 µM,Leishmania donovani [1],61.3%
same,inhibition of growth at 50 µM,Leishmania donovani [2],68.6%
same,growth inhibition (GI),Leishmania donovani [3],inactive
same,growth inhibition (GI),Leishmania donovani [4],inactive

# From ChEMBL document CHEMBL3992522, “Antileishmanial Activity of Pyrazolopyridine Derivatives and Their Potential as an Adjunct Therapy with Miltefosine” (J Med Chem, 2017)
